Results taken from ChEMBL document CHEMBL1123757, “Selective thromboxane synthetase inhibitors and antihypertensive agents. New derivatives of 4-hydrazino-5H-pyridazino[4,5-b]indole, 4-hydrazinopyridazino[4,5-a]indole, and related compounds” (J Med Chem, 1987).

Experiments:
Rattus norvegicus [1] = assay: Antihypertensive activity in spontaneously hypertensive rats (SHR) measured by percentage fall in arterial pressure (AP) at 1 mg/kg administered intraperitoneally at 24 h; No significance; assay type: functional, organism-based; set-up: dose 1 mg/kg; settings: Artery
In short: (§1)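 Unanesthetized Okamoto-strain SHR, male and female, 8 weeks old, 300–350 g, systolic pressure ≥190 mmHg, heart rate 400–650 beats/min; five animals per dose. Given ip at 2.5 mL/kg, dissolved or suspended in normal saline or saline with 0.2% (carboxymethyl)cellulose and 1.0% Tween 80. Tail AP and CR recorded by mechanical transduction at set times; reported as percentage fall from control.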

Rattus norvegicus [2] = assay: Antihypertensive activity in spontaneously hypertensive rats (SHR) measured by percentage fall in cardiac rhythm (CR) at 25 mg/kg administered perorally at 24 h; No significance; assay type: functional, organism-based; set-up: dose 25 mg/kg; settings: Heart
In short: (§2)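 Conscious SHR (Okamoto strain), 8 weeks old, male and female, 300–350 g, systolic BP ≥190 mmHg, CR 400–650 beats/min. Given ip or po at 2.5 mL/kg in normal saline or saline with 0.2% (carboxymethyl)cellulose and 1.0% Tween 80. Tail AP and CR recorded by mechanical transduction at 1, 3, 5 and 24 h, five animals per dose. Effect expressed as % fall versus control.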

Rattus norvegicus [3] = assay: Antihypertensive activity in spontaneously hypertensive rats (SHR) measured by percentage fall in arterial pressure (AP) at 25 mg/kg administered perorally at 5 h; No significance; assay type: functional, organism-based; set-up: dose 25 mg/kg; settings: Artery
In short: (§3)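 Oral dosing at 2.5 mL/kg to unanesthetized male and female Okamoto-strain SHR (8 weeks old, 300–350 g, systolic pressure ≥190 mmHg, heart rate 400–650 beats/min), five per dose. Vehicle was normal saline or saline with 0.2% (carboxymethyl)cellulose and 1.0% Tween 80. AP measured on the tail by mechanical transduction at set times; expressed as percentage fall from control.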

Rattus norvegicus [4] = assay: Antihypertensive activity in spontaneously hypertensive rats (SHR) measured by percentage fall in cardiac rhythm (CR) at 5 mg/kg administered intraperitoneally at 3 h;No significance; assay type: functional, organism-based; set-up: dose 5 mg/kg; settings: Heart; in short: as §2
Rattus norvegicus [5] = assay: Antihypertensive activity in spontaneously hypertensive rats (SHR) measured by percentage fall in cardiac rhythm (CR) at 5 mg/kg administered perorally at 3 h;No significance; assay type: functional, organism-based; set-up: dose 5 mg/kg; settings: Heart; in short: as §2
Rattus norvegicus [6] = assay: Antihypertensive activity in spontaneously hypertensive rats (SHR) measured by percentage fall in cardiac rhythm (CR) at 5 mg/kg administered intraperitoneally at 24 h; No significance; assay type: functional, organism-based; set-up: dose 5 mg/kg; settings: Heart; in short: as §2
Rattus norvegicus [7] = assay: Antihypertensive activity in spontaneously hypertensive rats (SHR) measured by percentage fall in arterial pressure (AP) at 25 mg/kg administered perorally at 24 h; No significance; assay type: functional, organism-based; set-up: dose 25 mg/kg; settings: Artery; in short: as §3
Homo sapiens [8] = species: Homo sapiens; assay: In vitro inhibition of platelet aggregation induced by DD (PRP incubated for 5 minutes at 37 degree C) at 10e-5 M;No significance; assay type: functional
In short: (§4)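 Human venous blood anticoagulated with 3.8% sodium citrate (1:9). PRP from centrifugation at 800 rpm for 10 min at room temperature. Count adjusted with PPP to […]. Compound in saline with 10% ethylene glycol is added to PRP and incubated at 37 °C before the agonist. Agonists: ADP 2×10^-5 M, AA 0.6 mM, PGH2 2.8 μM, adrenaline 0.6 μM. Born absorbance aggregometry; n = 5.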

Rattus norvegicus [9] = assay: Antihypertensive activity in spontaneously hypertensive rats (SHR) measured by percentage fall in cardiac rhythm (CR) at 25 mg/kg administered intraperitoneally at 1 h;No significance; assay type: functional, organism-based; set-up: dose 25 mg/kg; settings: Heart; in short: as §1
Rattus norvegicus [10] = assay: Antihypertensive activity in spontaneously hypertensive rats (SHR) measured by percentage fall in arterial pressure (AP) at 5 mg/kg administered perorally at 24 h; No significance; assay type: functional, organism-based; set-up: dose 5 mg/kg; settings: Artery; in short: as §3
Rattus norvegicus [11] = assay: Antihypertensive activity in spontaneously hypertensive rats (SHR) measured by percentage fall in cardiac rhythm (CR) at 5 mg/kg administered perorally at 5 h; No significance; assay type: functional, organism-based; set-up: dose 5 mg/kg; settings: Heart; in short: as §2
Rattus norvegicus [12] = assay: Antihypertensive activity in spontaneously hypertensive rats (SHR) measured by percentage fall in cardiac rhythm (CR) at 25 mg/kg administered perorally at 5 h; No significance; assay type: functional, organism-based; set-up: dose 25 mg/kg; settings: Heart; in short: as §2
Rattus norvegicus [13] = assay: Antihypertensive activity in spontaneously hypertensive rats (SHR) measured by percentage fall in cardiac rhythm (CR) at 25 mg/kg administered intraperitoneally at 24 h;No significance; assay type: functional, organism-based; set-up: dose 25 mg/kg; settings: Heart; in short: as §1
Rattus norvegicus [14] = assay: Antihypertensive activity in spontaneously hypertensive rats (SHR) measured by percentage fall in cardiac rhythm (CR) at 5 mg/kg administered perorally at 24 h; No significance; assay type: functional, organism-based; set-up: dose 5 mg/kg; settings: Heart; in short: as §2
Homo sapiens [15] = species: Homo sapiens; assay: In vitro inhibition of platelet aggregation induced by AA (PRP incubated for 60 minutes at 37 degree C) at 10e-5 M;No significance; assay type: functional; in short: as §4
Rattus norvegicus [16] = assay: Antihypertensive activity in spontaneously hypertensive rats (SHR) measured by percentage fall in arterial pressure (AP) at 5 mg/kg administered perorally at 5 h; No significance; assay type: functional, organism-based; set-up: dose 5 mg/kg; settings: Artery; in short: as §3
Rattus norvegicus [17] = assay: Percent fall in systolic blood pressure, directly measured on carotid (iv on the jugular vein) of spontaneously hypertensive rats at 1 mg/kg after 180 minutes; No significance; assay type: functional, organism-based; set-up: dose 1 mg/kg; settings: Artery
In short: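 Anesthetized (sodium pentobarbital, 70 mg/kg) male and female Okamoto SHR, 8 weeks old, 300–350 g. Given iv into the jugular vein in normal saline. Arterial pressure and cardiac rhythm are recorded directly from the carotid by polygraph at set times after dosing. Each is expressed as percent change from the pre-dose control value.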

Rattus norvegicus [18] = assay: Antihypertensive activity in spontaneously hypertensive rats (SHR) measured by percentage fall in cardiac rhythm (CR) at 25 mg/kg administered perorally at 3 h;No significance; assay type: functional, organism-based; set-up: dose 25 mg/kg; settings: Heart; in short: as §2
Rattus norvegicus [19] = assay: Antihypertensive activity in spontaneously hypertensive rats (SHR) measured by percentage fall in cardiac rhythm (CR) at 5 mg/kg administered intraperitoneally at 1 h;No significance; assay type: functional, organism-based; set-up: dose 5 mg/kg; settings: Heart; in short: as §2
Rattus norvegicus [20] = assay: Antihypertensive activity in spontaneously hypertensive rats (SHR) measured by percentage fall in arterial pressure (AP) at 1 mg/kg administered intraperitoneally at 5 h; No significance; assay type: functional, organism-based; set-up: dose 1 mg/kg; settings: Artery; in short: as §1

CCOc1ccc2[nH]c3c(NN)nncc3c2c1
inactive: Decrease in AP (Rattus norvegicus [1]) No significant values | Decrease in AP (Rattus norvegicus [2]) No significant values | Decrease in AP (Rattus norvegicus [3]) No significant values | Decrease in blood pressure (Rattus norvegicus [4]) No significant values | Decrease in blood pressure (Rattus norvegicus [5]) No significant values | Decrease in CR (Rattus norvegicus [6]) No significant values | Decrease in blood pressure (Rattus norvegicus [7]) No significant values | inhibition (Homo sapiens [8]) No significant values | Decrease in CR (Rattus norvegicus [9]) No significant values | Decrease in AP (Rattus norvegicus [10]) No significant values | Decrease in AP (Rattus norvegicus [11]) No significant values | Decrease in CR (Rattus norvegicus [12]) No significant values | Decrease in CR (Rattus norvegicus [13]) No significant values | Decrease in CR (Rattus norvegicus [14]) No significant values | inhibition (Homo sapiens [15]) No significant values | Decrease in AP (Rattus norvegicus [16]) No significant values | Decrease in AP (Rattus norvegicus [17]) No significant values | Decrease in blood pressure (Rattus norvegicus [18]) No significant values | Decrease in CR (Rattus norvegicus [19]) No significant values | Decrease in AP (Rattus norvegicus [20]) No significant values
